Our source for the IC50 and inhibition values is ChEMBL document CHEMBL4350954, “Identification of Thienopyrimidine Scaffold as an Inhibitor of the ABC Transport Protein ABCC1 (MRP1) and Related Transporters Using a Combined Virtual Screening Approach” (J Med Chem, 2019).

Holding throughout (type): cell-based
Data set [1] addresses T1, Broad substrate specificity ATP-binding cassette transporter ABCG2 (Homo sapiens, UniProt Q9UNQ0).
T1 sequence (Q9UNQ0 whole entry): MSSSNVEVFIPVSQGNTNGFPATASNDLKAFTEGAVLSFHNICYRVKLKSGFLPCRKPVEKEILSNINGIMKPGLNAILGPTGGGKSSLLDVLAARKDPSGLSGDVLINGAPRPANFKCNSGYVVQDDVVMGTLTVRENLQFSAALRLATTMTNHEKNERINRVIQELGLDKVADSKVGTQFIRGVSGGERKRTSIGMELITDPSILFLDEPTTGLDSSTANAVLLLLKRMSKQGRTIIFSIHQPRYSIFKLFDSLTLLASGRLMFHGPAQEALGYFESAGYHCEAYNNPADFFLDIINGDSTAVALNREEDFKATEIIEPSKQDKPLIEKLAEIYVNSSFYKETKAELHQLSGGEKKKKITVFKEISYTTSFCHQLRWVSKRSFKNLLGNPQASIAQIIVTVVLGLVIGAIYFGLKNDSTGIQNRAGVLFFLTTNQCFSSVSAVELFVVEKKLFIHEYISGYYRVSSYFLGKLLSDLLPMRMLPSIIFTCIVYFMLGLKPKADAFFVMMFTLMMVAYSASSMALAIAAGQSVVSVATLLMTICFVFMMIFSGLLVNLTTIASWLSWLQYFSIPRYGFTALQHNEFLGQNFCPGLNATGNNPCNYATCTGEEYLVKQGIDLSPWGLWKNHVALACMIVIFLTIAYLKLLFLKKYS
The experiment in a line: Inhibition of ABCG2 (unknown origin) expressed in MDCK2 cells co-expressing BCRP (unknown origin) assessed as effect on pheophorbide A accumulation pre-incubated for 20 mins followed by pheophorbide A addition and measured after 120 mins by flow cytometric analysis. The method, boiled down: (§1)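 Pheophorbide A accumulation assay in ABCG2-transfected MDCK II BCRP cells. Ko143 at 10 µM set 100% and no compound set 0%. Screening was at 10 µM; compounds reaching >20% (+SEM) got IC50 curves constrained to the Ko143 maximum at 10 µM. Values are reported as mean ± SEM.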
(In general: In flow cytometry, cells or beads pass a laser one at a time.)

The target in another data set is T2, ABCG2 (BCRP) (Homo sapiens, UniProt Q9UNQ0).
T2 sequence (Q9UNQ0 whole entry): T1 sequence (Q9UNQ0 whole entry)
As to the kind of experiment: Inhibition of ABCG2 (unknown origin) expressed in MDCK2 cells co-expressing BCRP (unknown origin) assessed as effect on pheophorbide A accumulation at 10 uM pre-incubated for 20 mins followed by pheophorbide A addition and measured after 120 mins by flow cytometric analysis relative to Ko143. Particulars: probe pheophorbide A. The method, boiled down: as §1

The target of the next data set is ABCB1 (P-gp) (Homo sapiens, UniProt P08183). The experiment in a line: Inhibition of ABCB1 in human A2780/ADR cells at 10 uM preincubated for 30 mins followed by calcein AM addition and measured at 60 secs time interval by fluorescence assay relative to cyclosporine A. Particulars: probe calcein AM.
ABCB1 (P-gp), sequence (P08183 whole entry): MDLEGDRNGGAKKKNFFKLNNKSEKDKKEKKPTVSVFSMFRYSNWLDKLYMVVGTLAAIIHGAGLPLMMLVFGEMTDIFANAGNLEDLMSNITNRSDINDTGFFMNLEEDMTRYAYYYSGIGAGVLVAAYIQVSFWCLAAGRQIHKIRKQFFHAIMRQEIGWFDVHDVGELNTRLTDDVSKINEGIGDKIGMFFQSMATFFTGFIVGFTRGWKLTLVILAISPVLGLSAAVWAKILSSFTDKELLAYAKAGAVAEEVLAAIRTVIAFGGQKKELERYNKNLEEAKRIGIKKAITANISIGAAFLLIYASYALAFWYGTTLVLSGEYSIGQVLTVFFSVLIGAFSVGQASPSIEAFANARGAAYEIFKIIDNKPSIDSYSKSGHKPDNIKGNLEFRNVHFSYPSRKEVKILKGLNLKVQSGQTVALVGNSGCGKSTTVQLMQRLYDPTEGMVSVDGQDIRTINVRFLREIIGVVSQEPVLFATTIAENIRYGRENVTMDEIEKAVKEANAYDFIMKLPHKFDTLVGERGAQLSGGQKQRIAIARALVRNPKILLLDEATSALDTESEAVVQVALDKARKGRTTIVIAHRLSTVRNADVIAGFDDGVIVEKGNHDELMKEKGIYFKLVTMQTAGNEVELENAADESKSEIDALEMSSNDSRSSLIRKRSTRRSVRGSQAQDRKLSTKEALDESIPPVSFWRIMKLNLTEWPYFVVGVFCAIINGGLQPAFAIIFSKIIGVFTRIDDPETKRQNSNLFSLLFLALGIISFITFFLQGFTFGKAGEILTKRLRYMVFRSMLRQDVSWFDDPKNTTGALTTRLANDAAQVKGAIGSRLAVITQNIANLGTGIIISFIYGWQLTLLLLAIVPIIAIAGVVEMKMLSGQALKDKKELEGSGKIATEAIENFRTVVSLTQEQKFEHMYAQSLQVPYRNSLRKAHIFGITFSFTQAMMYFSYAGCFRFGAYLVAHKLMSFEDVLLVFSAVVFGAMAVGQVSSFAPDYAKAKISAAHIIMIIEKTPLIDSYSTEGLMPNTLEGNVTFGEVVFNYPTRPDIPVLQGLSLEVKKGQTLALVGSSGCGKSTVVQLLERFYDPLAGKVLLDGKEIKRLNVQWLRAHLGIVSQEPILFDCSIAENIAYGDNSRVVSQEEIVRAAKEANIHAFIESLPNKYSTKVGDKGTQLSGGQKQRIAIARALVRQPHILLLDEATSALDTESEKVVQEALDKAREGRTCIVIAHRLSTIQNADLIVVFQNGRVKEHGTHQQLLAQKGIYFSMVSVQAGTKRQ
Data set [2] has as its target ATP-dependent translocase ABCB1 (Homo sapiens, UniProt P08183). As to the kind of experiment: Inhibition of ABCB1 in human A2780/ADR cells preincubated for 30 mins followed by calcein AM addition and measured at 60 secs time interval by fluorescence assay.
Another data set deals with ABCC1 (MRP1) (Homo sapiens, UniProt P33527). The experiment in a line: Inhibition of ABCC1 in human H69AR cells at 10 uM preincubated for 30 mins followed by calcein-AM addition measured at 60 secs time interval by fluorescence assay relative to control. Particulars: probe calcein-AM. The method, boiled down: (§2)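 Calcein AM accumulation assay in H69AR small-cell lung cancer cells, which express only ABCC1. Inhibited efflux lets calcein AM build up intracellularly, where esterases cleave it to fluorescent calcein. The screen used 10 µM, scaled to a standard ABCC1 inhibitor at 10 µM as 100%. Hits reaching ≥20% inhibition (+SEM) went on to IC50 curves, constrained to that 100% maximum. Values are means of ≥3 independent experiments in duplicate ± SEM.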
ABCC1 (MRP1), sequence (P33527 whole entry): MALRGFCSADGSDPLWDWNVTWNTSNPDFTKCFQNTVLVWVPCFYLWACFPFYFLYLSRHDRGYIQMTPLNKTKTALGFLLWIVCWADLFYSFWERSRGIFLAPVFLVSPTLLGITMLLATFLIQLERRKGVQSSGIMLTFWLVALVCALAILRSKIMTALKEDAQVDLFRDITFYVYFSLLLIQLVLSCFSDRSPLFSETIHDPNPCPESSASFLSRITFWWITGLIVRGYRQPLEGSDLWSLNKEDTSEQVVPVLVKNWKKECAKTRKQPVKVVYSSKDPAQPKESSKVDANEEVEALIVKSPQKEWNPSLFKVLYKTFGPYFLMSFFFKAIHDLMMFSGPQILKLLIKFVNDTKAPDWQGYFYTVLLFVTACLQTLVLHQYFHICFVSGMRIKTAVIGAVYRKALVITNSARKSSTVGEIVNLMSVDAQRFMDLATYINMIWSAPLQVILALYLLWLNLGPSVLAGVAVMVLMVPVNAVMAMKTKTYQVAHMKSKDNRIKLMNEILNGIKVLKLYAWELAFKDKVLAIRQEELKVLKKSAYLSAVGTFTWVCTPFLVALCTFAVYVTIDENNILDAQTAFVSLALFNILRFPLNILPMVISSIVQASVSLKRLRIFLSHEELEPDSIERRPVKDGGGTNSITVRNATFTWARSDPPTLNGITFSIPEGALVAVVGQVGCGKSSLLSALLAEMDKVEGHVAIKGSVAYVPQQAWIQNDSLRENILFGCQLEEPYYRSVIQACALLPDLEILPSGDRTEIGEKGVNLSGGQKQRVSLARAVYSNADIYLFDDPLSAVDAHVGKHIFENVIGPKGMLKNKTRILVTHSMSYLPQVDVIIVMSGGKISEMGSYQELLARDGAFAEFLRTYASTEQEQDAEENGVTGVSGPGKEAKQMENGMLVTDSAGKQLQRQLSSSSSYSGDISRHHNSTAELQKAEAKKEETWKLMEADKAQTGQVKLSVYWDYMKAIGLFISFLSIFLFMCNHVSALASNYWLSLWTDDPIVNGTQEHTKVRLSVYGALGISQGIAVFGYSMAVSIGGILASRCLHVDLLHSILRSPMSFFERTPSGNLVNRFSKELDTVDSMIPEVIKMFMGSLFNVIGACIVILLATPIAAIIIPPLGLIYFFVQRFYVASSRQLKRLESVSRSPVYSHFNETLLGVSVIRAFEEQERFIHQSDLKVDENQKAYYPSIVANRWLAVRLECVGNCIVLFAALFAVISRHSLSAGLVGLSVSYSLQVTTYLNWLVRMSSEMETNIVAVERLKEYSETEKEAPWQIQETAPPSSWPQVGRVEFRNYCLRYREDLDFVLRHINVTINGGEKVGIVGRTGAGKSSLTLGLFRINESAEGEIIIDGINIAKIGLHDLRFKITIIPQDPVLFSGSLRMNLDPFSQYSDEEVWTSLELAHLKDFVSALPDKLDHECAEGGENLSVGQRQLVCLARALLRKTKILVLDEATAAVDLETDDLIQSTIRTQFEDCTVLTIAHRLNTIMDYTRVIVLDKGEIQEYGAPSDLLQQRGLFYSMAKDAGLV

The target of data set [3] is T3, Multidrug resistance-associated protein 1 (Homo sapiens, UniProt P33527). The experiment in a line: Inhibition of ABCC1 in human H69AR cells preincubated for 30 mins followed by calcein-AM addition measured at 60 secs time interval by fluorescence assay. The method, boiled down:
as §2

In data set [4] the target is T3, Multidrug resistance-associated protein 1. The experiment in a line: Inhibition of MRP1 in human COR-L23/R cells assessed reduction in tritiated daunomycin efflux incubated for 2 hrs by radioactivity-based assay.

SMILES strings stand for the structures. pIC50: −log10 of the molar value.

T3 sequence (P33527 whole entry): as above
ATP-dependent translocase ABCB1, sequence (P08183 whole entry): as the sequence (P08183 whole entry) above

As to `O=C(CSc1nnc(-c2ccc(F)cc2)o1)N1CCN(Cc2ccc3c(c2)CCO3)CC1`, the pIC50 in data set [1] is 4.84; in data set [2], 4.51. The inhibition at 2 h, 10 µM at ABCG2 (BCRP) was at least 20%. Besides, the inhibition at 1 min, 10 µM at ABCB1 (P-gp) was at least 20%.

For the molecule `Fc1ccccc1N1CCN(Cc2csc(-c3ccc4c(c3)OCO4)n2)CC1`, the negative-log IC50 (pIC50) in data set [1] was 4.95; in data set [2] it was 4.81. In addition, the inhibition at 2 h, 10 µM at ABCG2 (BCRP) is at least 20%. Further, the inhibition at 1 min, 10 µM on ABCB1 (P-gp) was at least 20%.

Consider `C[C@@]1(C(=O)Nc2ccc(F)nc2)CCCN1c1nc(Nc2cc(C3CC3)n[nH]2)c2cccn2n1` [BMS-754807], for which the inhibition at 1 min, 10 µM on ABCC1 (MRP1) and at ABCB1 (P-gp) was at least 20% in each case. Moreover, the negative-log IC50 (pIC50) in data set [1] is 4.99; in data set [3], 4.44; in data set [2] it was 4.75. For the same molecule, at ABCG2 (BCRP), the inhibition at 2 h, 10 µM was at least 20%.

Turning to `Cc1cc(C)c2c(n1)sc1c(N3CCN(Cc4ccccc4Cl)CC3)ncnc12`, the pIC50 in data set [1] was 5.06; in data set [2], 5.55. Further, the inhibition at 2 h, 10 µM on ABCG2 (BCRP) was at least 20%. Also, the inhibition at 1 min, 10 µM at ABCB1 (P-gp) was at least 20%.

Turning to `Cc1ccccc1-n1c(SCC(=O)N2CCN(Cc3ccccc3)CC2)nnc1-c1cccnc1`, on ABCB1 (P-gp), the inhibition at 1 min, 10 µM was at least 20%. In addition, in data set [2], the pIC50 was 4.81.

For the molecule `Cc1nc2cc(NC(=O)C3CCCN(c4cc(-n5cccn5)ncn4)C3)ccc2s1` (stereo not drawn), the inhibition at 1 min, 10 µM on ABCC1 (MRP1) and on ABCB1 (P-gp) was at least 20% throughout. The pIC50 in data set [1] is 5.86; in data set [3], 4.64; in data set [2], 5.32. Moreover, the inhibition at 2 h, 10 µM on ABCG2 (BCRP) was at least 20%.

Turning to `N#Cc1ccc(CN2CCN(C(=O)c3cn(Cc4ccccc4)nc3-c3cccnc3)CC2)cc1`, the pIC50 in data set [1] was 4.81. On ABCG2 (BCRP), the inhibition at 2 h, 10 µM was at least 20%.

As for `Cc1ccccc1-n1nnnc1SCC(=O)N1CCN(Cc2ccccc2)CC1`, the inhibition at 1 min, 10 µM at ABCB1 (P-gp) is at least 20%. Also, the pIC50 in data set [2] is 4.58.

As for `O=C(c1cc(-c2cccnc2)nc2ccccc12)N1CCN(Cc2cccs2)CC1`, the inhibition at 1 min, 10 µM at ABCC1 (MRP1) and on ABCB1 (P-gp) was at least 20% throughout. For the same molecule, the results for the pIC50 in data set [1], in data set [3] and in data set [2] were 4.80, 4.41 and 4.56, respectively. In addition, the inhibition at 2 h, 10 µM at ABCG2 (BCRP) was at least 20%.

For the molecule `CCCc1cc(N2CCN(CCOc3cccc4ccccc34)CC2)n2nc3nc(C)cc(C)c3c2n1`, the pIC50 in data set [1] is 4.93; in data set [2], 4.84. Further, the inhibition at 2 h, 10 µM at ABCG2 (BCRP) was at least 20%. Also, on ABCB1 (P-gp), the inhibition at 1 min, 10 µM is at least 20%.

`O=C(c1ccc2c(c1)OCCO2)C1CCN(C(=O)c2ccc(-n3cccn3)cc2)CC1`: the pIC50 in data set [1] was 4.98. The inhibition at 2 h, 10 µM at ABCG2 (BCRP) is at least 20%.

`CCOC(=O)Cn1c2cccc(C(N)=O)c2c2ncnc(N3CCN(CCc4ccc(F)c(F)c4)CC3)c21`: the pIC50 in data set [4] was 6.91.

The term pIC50 denotes the IC50 on a negative log10 scale, so that one unit is a factor of ten. What is called inhibition is the change of the read-out against control, counted positive when it falls.
